Assay results published in ChEMBL document CHEMBL1153226, “Isoxazolopyridone derivatives as allosteric metabotropic glutamate receptor 7 antagonists” (Bioorg Med Chem Lett, 2010).
Values after ≈ are worked out from the molar mass of the structure shown.

Tests used:
[1] = target: Metabotropic glutamate receptor 7 (Rattus norvegicus, UniProt P35400); test: Antagonist activity at rat mGluR7 expressed in CHO cells assessed as inhibition of LAP-induced intracellular calcium mobilization by FLIPR; assay type: functional, cell-based
Sequence of Metabotropic glutamate receptor 7 (P35400 whole entry): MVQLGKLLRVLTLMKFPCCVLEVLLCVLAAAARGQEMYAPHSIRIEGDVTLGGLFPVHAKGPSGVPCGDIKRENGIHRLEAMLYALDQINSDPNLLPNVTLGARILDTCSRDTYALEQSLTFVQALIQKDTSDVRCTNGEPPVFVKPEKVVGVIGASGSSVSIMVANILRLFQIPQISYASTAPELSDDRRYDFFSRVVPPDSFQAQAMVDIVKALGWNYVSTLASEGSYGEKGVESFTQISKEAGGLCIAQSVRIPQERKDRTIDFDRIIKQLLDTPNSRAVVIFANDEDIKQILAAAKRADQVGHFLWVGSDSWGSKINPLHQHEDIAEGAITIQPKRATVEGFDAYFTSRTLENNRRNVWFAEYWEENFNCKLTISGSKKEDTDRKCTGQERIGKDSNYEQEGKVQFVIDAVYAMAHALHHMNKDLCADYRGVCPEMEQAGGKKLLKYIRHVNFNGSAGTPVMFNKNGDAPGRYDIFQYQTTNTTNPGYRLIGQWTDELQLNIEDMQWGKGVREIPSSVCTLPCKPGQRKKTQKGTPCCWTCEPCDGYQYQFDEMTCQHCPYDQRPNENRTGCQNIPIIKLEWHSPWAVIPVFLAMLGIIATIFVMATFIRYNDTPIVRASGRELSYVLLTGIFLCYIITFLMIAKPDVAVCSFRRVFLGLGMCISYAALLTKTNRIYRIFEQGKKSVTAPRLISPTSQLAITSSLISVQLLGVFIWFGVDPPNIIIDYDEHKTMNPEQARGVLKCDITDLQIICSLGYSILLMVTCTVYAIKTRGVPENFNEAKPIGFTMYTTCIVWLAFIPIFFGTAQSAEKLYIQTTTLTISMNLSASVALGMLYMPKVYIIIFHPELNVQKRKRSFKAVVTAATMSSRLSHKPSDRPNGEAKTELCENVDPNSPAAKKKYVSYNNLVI
Procedure, shortened: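 CHO cells co-expressing mGluR7 and Gα15 were challenged with L-AP, and Ca2+ mobilization was read. IC50 was calculated from inhibition curves as the mean of at least two independent assays.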

[2] = Solubility at pH 7.4; assay type: physicochemical; details: buffer
[3] = Oral bioavailability in Sprague-Dawley rat at 10 mg/kg; assay type: ADME, organism-based; details: in vivo, 3 mg/kg, in the assay text read “3 mg/kg” for “10 mg/kg”
Procedure, shortened: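 Male SD rats (n = 3) were given a single iv dose of 1 mg/kg in PEG400/EtOH/H2O (50:10:40), or an oral gavage dose as a 0.5% methylcellulose aqueous suspension. Blood was sampled at multiple times up to 8 h. Plasma was deproteinized with ethanol containing internal standard. Values are means.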

[4] = Plasma concentration in Sprague-Dawley rat at 10 mg/kg, po after 0.5 hrs; assay type: ADME, organism-based; design: dose 10 mg/kg, route oral
Procedure, shortened: (§1)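 Male Sprague-Dawley rats (7–10 weeks, 200–400 g, n = 3) were dosed orally at 10 mg/kg as a 0.5% methylcellulose suspension. Aortic blood was taken under isoflurane at 0.5 and 2 h, and brain at 2 h. Plasma and brain homogenate were deproteinized with threefold ethanol plus internal standard and analysed by LC–MS/MS against a relative calibration curve. B/P = brain (nmol/g) / plasma level.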

[5] = Plasma concentration in Sprague-Dawley rat at 2 mg/kg, po after 0.5 hrs; assay type: ADME, organism-based; design: dose 2 mg/kg, route oral
[6] = Ratio of drug level in brain to plasma in Sprague-Dawley rat at 10 mg/kg, po after 2 hrs; assay type: ADME, organism-based; design: dose 10 mg/kg, route oral; details: read-out: BPR; procedure, shortened: as §1
[7] = AUC in Sprague-Dawley rat at 1 mg/kg, iv and 3 mg/kg, po; details: plasma
[8] = Plasma clearance in Sprague-Dawley rat at 1 mg/kg, iv and 3 mg/kg, po

| SMILES | IC50 [1] [nM] | other results |
| --- | --- | --- |
| Cn1c(-c2ccccc2)cc2onc(-c3ccncc3)c2c1=O | 101 |  |
| CN(C)c1ccc(-c2cc3onc(-c4ccccc4)c3c(=O)n2C)cc1 | 140 |  |
| Cn1c(-c2cccc(C(F)(F)F)c2)cc2onc(-c3ccccc3)c2c1=O | 96 |  |
| COc1ccc(-c2cc3onc(-c4ccccc4)c3c(=O)n2C)cc1F | 210 |  |
| CCCc1ccc(-c2cc3onc(-c4ccccc4)c3c(=O)n2C)cc1 | 150 |  |
| Cn1c(-c2ccccc2)cc2onc(-c3cccnc3)c2c1=O | 240 |  |
| Cn1c(-c2ccccc2)cc2onc(-c3ccccn3)c2c1=O | 1000 |  |
| CCn1c(-c2ccccc2)cc2onc(-c3ccccc3)c2c1=O | 910 |  |
| CC(C)n1c(-c2ccccc2)cc2onc(-c3ccccc3)c2c1=O | > 10000 |  |
| CC(C)Oc1ccc(-c2cc3onc(-c4ccccc4)c3c(=O)n2C)cc1 | > 10000 |  |
| COc1ccc(-c2cc3onc(-c4ccccc4)c3c(=O)n2C)cc1Br | 580 |  |

These reach a lower IC50 [1]. Values come first.

| IC50 [1] [nM] | SMILES | other results |
| --- | --- | --- |
| 22 | COc1ccc(-c2cc3onc(-c4ccccc4)c3c(=O)n2C)cc1 |  |
| 26 | Cn1c(-c2ccc3c(c2)OCO3)cc2onc(-c3ccccc3)c2c1=O |  |
| 29 | COc1ccc(-c2noc3cc(-c4ccccc4)n(C)c(=O)c23)cc1 |  |
| 26 | COc1ccc(-c2cc3onc(-c4ccncc4)c3c(=O)n2C)cc1 | solubility [2]: 3.3 µg/mL (≈ 9.9 µM); bioavailability [3]: 65%; concentration at 0.5 h [4]: 5.1 µM; concentration at 0.5 h [5]: 3.9 µM; Kp at 2 h [6]: 1; AUC [7]: 0.71 µM·h; clearance [8]: 1 mL/min/kg |
| 31 | CN(C)c1cccc(-c2cc3onc(-c4ccccc4)c3c(=O)n2C)c1 |  |
| 12 | COc1cccc(-c2noc3cc(-c4ccccc4)n(C)c(=O)c23)c1 |  |
| 21 | COc1ccccc1-c1noc2cc(-c3ccccc3)n(C)c(=O)c12 |  |
| 51 | Cc1ccc(-c2cc3onc(-c4ccccc4)c3c(=O)n2C)cc1 |  |
| 72 | Cn1c(-c2ccc(F)cc2)cc2onc(-c3ccccc3)c2c1=O |  |
| 20 | Cn1c(-c2ccccc2)cc2onc(-c3ccccc3)c2c1=O | solubility [2]: 0.17 µg/mL (≈ 0.562 µM) |
